A selection: hits, their analogues and other compounds. The true share with any hit is near 1.6%.
L929 necroptosis: inhibitors of zVAD-triggered necroptosis, primary screen, L929 cells | L929 zVAD necroptosis rescue, ATP luminescence, 24 h; with zVAD 60 µM | viability rescue, % at 10 µM | 0.38% of 220,000 active;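 active = activation, scaled between plate controls, above about 75%, limit read from the data; inactive = activation under that limit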;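 note: 0% = zVAD with DMSO and 100% = DMSO alone without zVAD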
Pf gamet viab: late stage P. falciparum gametocyte viability inhibitors, primary screen, ATP luminescence, HTS; P. falciparum stage V gametocytes, 24 h; inhibition, % at 10.9 µM; 0.065% of 150,000 active;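 active = inhibition above the mean plus 3 SD of compounds within the control limits, set per campaign, cut at about 38% in these data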;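 note: 0% = DMSO wells and 100% = medium only without gametocytes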
Wee1 degr inh: Wee1 degradation inhibitors, primary screen, cell-based, HeLa, Wee1K328M-luciferase, luminescence | 1.2% of 220,000 active | reporter increase, % at 5 µM | Wee1-like protein kinase (Homo sapiens), P30291 | HeLa Luc-Wee1K328M stability; 100% = proteasome inhibitor MG132 effect;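 active = activation above the mean of all tested compounds plus 3 SD, set per screening run, cut at about 8.8% in these data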;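 note: cells exposed to compound for 20 h before luminescence read; 0% = DMSO alone and 100% = MG132 at 30 µM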
Target sequence (P30291 whole entry K328M): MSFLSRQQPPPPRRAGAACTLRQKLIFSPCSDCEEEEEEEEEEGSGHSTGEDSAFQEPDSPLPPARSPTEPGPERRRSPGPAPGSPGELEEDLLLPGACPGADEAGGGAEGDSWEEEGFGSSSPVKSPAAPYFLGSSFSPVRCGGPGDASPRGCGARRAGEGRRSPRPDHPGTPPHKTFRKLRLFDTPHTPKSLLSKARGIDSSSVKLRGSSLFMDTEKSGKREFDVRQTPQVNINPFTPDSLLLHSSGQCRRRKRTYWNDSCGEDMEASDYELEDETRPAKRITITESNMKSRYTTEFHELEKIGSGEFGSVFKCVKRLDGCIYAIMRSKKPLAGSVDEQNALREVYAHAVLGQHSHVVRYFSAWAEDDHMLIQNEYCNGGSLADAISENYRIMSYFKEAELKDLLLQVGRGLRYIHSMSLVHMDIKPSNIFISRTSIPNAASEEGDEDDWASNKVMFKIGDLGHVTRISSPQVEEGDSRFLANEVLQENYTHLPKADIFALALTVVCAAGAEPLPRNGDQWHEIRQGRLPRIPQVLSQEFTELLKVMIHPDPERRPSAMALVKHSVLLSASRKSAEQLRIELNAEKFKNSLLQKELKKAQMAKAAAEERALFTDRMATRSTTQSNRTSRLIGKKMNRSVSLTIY
TNF necrop inh: inhibitors of TNF-alpha triggered necroptosis, primary screen, cell-based, Jurkat FADD-/-, single concentration; activation (protection from cell death), % at 10 µM; 0.068% of 220,000 active; Jurkat FADD-/- TNF necroptosis rescue, ATP luminescence, 24 h; 0 = TNF only, 100 = no-TNF cells;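 active = activation, meaning protection from cell death, of at least 50% relative to plate controls; inactive = activation below 50%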;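 note: necroptosis triggered by 40 ng/mL TNF-alpha added together with compound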
Mdm2 ligase inh: MDM2-luciferase reporter signal enhancers, primary screen, MDM2 E3 ligase inhibitor project, cell-based, luminescence, 1536-well. E3 ubiquitin-protein ligase Mdm2 (Homo sapiens), Q00987. AID 1230, 2008. cell-based MDM2 ubiquitination luciferase reporter, 2 h; 0 = plate control, 100 = twice control, blank-subtracted. 0.11% of 210,000 active. signal enhancement, % at 5 µM;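 active = signal enhancement of 30% or more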;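 note: luminescence tracks abundance of the self-degrading MDM2-luciferase fusion protein; higher signal means inhibition of MDM2 E3 ligase activity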
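Assay system: mammalian cells stably expressing self-ubiquitinating, self-degrading MDM2 E3–luciferase fusion. Quantity: 2000 cells in each well. Medium: DMEM culture medium. Compound dosing: single-point 5 µM. Timing: cell settling 4 h, compound treatment 2 h, both 37 °C. Technique: luciferase luminescence. Read-out basis: percent signal gain over controls, blank-subtracted. Benchmarks: plate controls and plate blanks.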
An asterisk follows results filed as active; x = no result given.

SMILES	L929 necroptosis	Pf gamet viab	Wee1 degr inh	TNF necrop inh	Mdm2 ligase inh
Cc1cc(C)c(NC(=O)CN2C(=O)NC(CCc3ccccc3)C2=O)c(C)c1 (centres undefined)	1	x	11*	-1	-10
CC(C)n1c(NCc2cccs2)nc2ccccc21	0	x	8.8*	1	-31
Cc1cc(C)c2cc3c(N)c(C(=O)N4CCc5ccccc5C4)sc3nc2c1	0	x	-2	-4	6
CCOc1ccc(N2C(=O)Nc3ccccc3C2(O)C(=O)NCc2ccc3c(c2)OCO3)cc1 (centres undefined)	0	x	-4	-2	-2
Fc1ccc(-c2nc(-c3cccs3)no2)cc1	0	1	15*	-1	-16
COC(=O)c1ccc(NC(=S)NNC(=O)CC(C)C)cc1	0	-14	10*	2	7
CC(=O)Nc1c(O)nc(C)[nH]c1=O	1	-19	-1	1	-7
O=C1CCC(=O)N1OCCOc1ccc(Cl)c2ccccc12	3	x	-3	0	1
O=C(NCc1ccccc1Cl)C1CCCN1C(=O)NC1CCCCC1 (centres undefined)	x	2	x	x	x
COc1ccc(C)cc1S(=O)(=O)N(C)CC(=O)NC1CCCCC1	-1	18	-1	-1	30*
NC(=O)COc1ccc(Nc2nnc(-c3ccc(O)cc3)c3ccccc23)cc1	6	-20	8	0	-1
CC(=O)c1cccc(NC(=O)Cn2nc(-c3ccccc3Cl)ccc2=O)c1	1	x	11*	1	-15
COc1ccc(NC(=S)NNC(=O)C(C)n2nc(C)c([N+](=O)[O-])c2C)cc1 (centres undefined)	0	x	0	0	-53
CCN(CC)c1ccc(C(=O)OCC(=O)Nc2ccccc2-c2ccccc2)cc1	1	22	-2	0	-20
CN1CCN(C(=S)Nc2cc([N+](=O)[O-])ccc2Cl)CC1	0	9	-1	2	31*
O=C(NCC1COc2ccccc2O1)c1cn(Cc2ccc(F)cc2)nn1 (centres undefined)	2	x	-3	1	-12
CCCN1CN(CCc2ccccc2)CNC1=S	1	29	-3	4	-9
CC1CCN(CCC(=O)Nc2ccc3c(c2)OCCO3)CC1	0	x	0	0	-7
O=C(CCCn1cnc([N+](=O)[O-])n1)Nc1ccc(F)c(Cl)c1	1	19	9.9*	8	-7
O=C(CCn1[nH]c(=O)c2ccccc2c1=O)N1CCOCC1	0	x	-2	1	-6
O=Cc1ccc(-c2cccc([N+](=O)[O-])c2)o1	2	-31	10*	-1	-73
COc1ccc(C2C(CC(=O)O)=C(O)C(=O)N2c2ccccc2)cc1 (centres undefined)	1	x	-2	-1	34*
COc1ccccc1OCC(=O)Nc1cc(S(=O)(=O)N2CCCCC2)ccc1N1CCCCC1	0	-9	0	4	78*
CCOc1ccc(NC(=O)CN2CCN(CC(=O)Nc3cc(OC)cc(OC)c3)CC2)cc1	3	1	13*	3	-15
CN1CCN(c2ccc(C(=O)c3ccc(F)cc3)cc2)CC1	1	x	9.0*	-6	-15
SMILES	L929 necroptosis	Pf gamet viab	Wee1 degr inh	TNF necrop inh	Mdm2 ligase inh
COc1ccc(Cn2c(=S)[nH]c3cc(C(=O)NCc4cccnc4)ccc3c2=O)cc1	0	-17	-2	0	6
CC(C)n1c(=S)[nH]c2cc(Cl)ccc21	-1	17	11*	-5	-6
CC(C)CNC(=O)c1cc(-c2ccc(Cl)c(Cl)c2)on1	0	x	-1	-1	-16
Cc1ccc(SCC(=O)Nc2ccc(N3CCN(C)CC3)c(F)c2)c(C)c1	5	x	5	3	-27
O=C(CN1N=C(c2ccccc2)CCC1=O)NCc1ccccc1	3	-14	2	1	-15
CC(=O)Nc1ccc2nc(NC(=O)c3ccc([N+](=O)[O-])s3)sc2c1	-1	x	0	-9	-7
COc1ccc(N(C(=O)c2cnsn2)C(C(=O)NC2CCCCC2)c2ccncc2)cc1 (centres undefined)	0	10	-3	0	-18
N=C1C(=O)OCC1c1ccccc1NC(=O)Nc1ccccc1 (centres undefined)	1	6	5	0	-11
O=C(OCc1nnc(-c2ccccc2)o1)C12CC3CC(CC(Br)(C3)C1)C2	0	19	9.6*	-1	3
O=C(NCc1ccc2c(c1)OCO2)C1CC(c2ccc(Cl)cc2)=NO1 (centres undefined)	1	0	8.8*	-1	-1
O=C(O)c1ccc(N=c2oc3cc(O)ccc3cc2C(=O)NCc2ccccc2)cc1	36	42*	4	1	-8
Nc1nc(Nc2ccccc2F)nc(N2CCOCC2)c1[N+](=O)[O-]	0	-37	8.9*	0	-91
Cc1[nH]nc(Nc2ccc(Br)cc2)c1[N+](=O)[O-]	1	3	9.2*	2	3
CC1=NN(c2nc(-c3ccc(C)cc3)cs2)C(=O)C1N=Nc1ccc(C(N)=O)cc1 (centres undefined)	3	-20	9.9*	-1	-15
Cc1ccc(C(=O)Nc2nc(C)c(C)s2)o1	-1	-26	3	-3	-13
CSc1nnc(-c2ccccc2)c(-c2ccccc2)n1	1	8	8.9*	0	-12
COCc1ccc(C(=O)N2CCCC(C(=O)c3cccc(C(F)(F)F)c3)C2)o1 (centres undefined)	0	-2	1	0	-9
CS(=O)(=O)NN1C(=O)c2ccccc2NC1c1cccs1 (centres undefined)	0	-11	1	0	-15
O=C(NCCn1cc(SCc2ccccc2F)c2ccccc21)c1c(F)cccc1F	2	x	0	-1	x
CCOC(=O)c1c(NC(=O)CSc2nnnn2-c2ccc3c(c2)OCO3)sc(C)c1C	1	x	6	0	-24
COc1cc(C2C(C(C)=O)=C(O)C(=O)N2c2ccc(Br)cn2)ccc1O (centres undefined)	2	15	0	-1	-11
CCn1c(=O)n(CC)c2cc(S(=O)(=O)Nc3ccccc3C)c(C)cc21	0	x	2	-3	-4
C=CCN=C1S/C(=C/c2ccc([N+](=O)[O-])cc2)C(=O)N1CC=C	1	-16	8	1	-6
Cc1ccc(NC(=S)/C(=C(\[O-])c2ccc(F)cc2)[n+]2ccccc2)cc1	1	39*	-3	1	-2
COc1ccc(-n2c(C)nc3sc4c(c3c2=O)CCCC4)cc1	8	x	0	89*	-5
CCOC(=O)c1[nH]c(C)c(C(=O)c2ccc(C)cc2)c1C	0	15	9.5*	-21	0
CCOc1ccc(NC(=O)CSC2=NCCN2)cc1	5	3	0	-1	-9
CS(=O)(=O)c1ccc2nc(NC(=O)Nc3cccc(Cl)c3)sc2c1	83*	x	6	-7	-42
COc1cc(OC)nc(/N=C/N(C)C)n1	0	-16	33*	-1	-8
CC1CCN(C(=O)c2[nH]cnc2C(=O)NCCCCCNC(=O)OC(C)(C)C)CC1	x	-26	x	x	x

Screens: PubChem BioAssay, several laboratories
